Experiments:
CCRF-CEM = assay: Concentration required for growth inhibition of human lymphoblastic leukemic cell line (CCRF-CEM) was determined; type: functional, cell-based
Outline: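 Leukemic CCRF-CEM cells and their vinblastine-resistant (CCRF-CEM/VBL) and taxol-resistant (CCRF-CEM/taxol) sublines were incubated for 72 h. Growth inhibition was read by XTT assay and expressed as IC50. For the resistant sublines, fold resistance was calculated relative to the parent CCRF-CEM IC50.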

[1] = Concentration required for growth inhibition of taxol resistant human lymphoblastic leukemic cell line (CCRF-CEM/taxol) was determined; type: functional, cell-based
Outline: (§1)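 Drug-resistant human lymphoblastic leukemia sublines (vinblastine-resistant CCRF-CEM/VBL; taxol-resistant CCRF-CEM/taxol). Growth inhibition measured by XTT assay after 72 h incubation, reported as IC50.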

A549 = assay: Concentration required for growth inhibition of […] was determined; type: functional, cell-based; conditions: Homo sapiens
[2] = Concentration required for growth inhibition of vinblastine resistant human lymphoblastic leukemic cell line (CCRF-CEM/VBL) was determined; type: functional, cell-based; outline: as §1
HCT-116 = assay: Concentration required for growth inhibition of human HCT116 colon tumor cell line […] was determined; type: functional, cell-based
Mus musculus [3] = assay: Average change in body weight of mice bearing human mammary carcinoma (MX-1) xenograft on 14th day of administration (dose = 1-2 mg/kg); type: functional
Outline: (§2)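 Nude mice (n = 3) bearing human MX-1 mammary carcinoma xenografts (Day 0). Intravenous treatment started on D11, when tumors were 80–120 mm3, at 1–2 mg/kg on a Q3D × 7 schedule. Body weight was taken as total body weight minus tumor weight. Animals with excessive tumor burden (>3500 mm3) were sacrificed.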

Mus musculus [4] = assay: Average change in body weight of mice bearing human mammary carcinoma (MX-1) xenograft on 17th day of administration (dose = 1-2 mg/kg); type: functional; outline: as §2
Mus musculus [5] = assay: Average change in body weight of mice bearing human mammary carcinoma (MX-1) xenograft on 20th day of administration (dose = 1-2 mg/kg); type: functional; outline: as §2
Mus musculus [6] = assay: Average change in body weight of mice bearing human mammary carcinoma (MX-1) xenograft on 23th day of administration (dose = 1-2 mg/kg); type: functional; outline: as §2
Mus musculus [7] = assay: Average change in body weight of mice bearing human mammary carcinoma (MX-1) xenograft on 26th day of administration (dose = 1-2 mg/kg); type: functional; outline: as §2
[8] = Average tumor size of human mammary carcinoma (MX-1) xenograft in mice on 17th day of administration (dose = 1-2 mg/kg); type: organism-based; conditions: mouse, in vivo
Outline: (§3)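 Human MX-1 breast carcinoma xenografts in nude mice (n = 3) with tumors established on Day 0. Dosing was iv, 1–2 mg/kg Q3D × 7, beginning D11 at tumor size 80–120 mm3. Tumor size was tracked in mm3, and mice were sacrificed when tumors exceeded 3500 mm3.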

[9] = Average tumor size of human mammary carcinoma (MX-1) xenograft in mice on 20th day of administration (dose = 1-2 mg/kg); type: organism-based; conditions: mouse, in vivo; outline: as §3
[10] = Average tumor size of human mammary carcinoma (MX-1) xenograft in mice on 23th day of administration (dose = 1-2 mg/kg); type: organism-based; conditions: mouse, in vivo; outline: as §3

Question: For `ClCCN(CCCl)CCOc1cccc(Nc2c3ccccc3nc3ccccc23)c1`, which IC50 (CCRF-CEM) is on record?
Answer: 90 nM

Question: For `Nc1cc(CO)cc(Nc2c3ccccc3nc3ccccc23)c1`, which IC50 [1] is on record?
Answer: 600 nM

Question: And the IC50 (A549)?
Answer: 47 nM

Question: What about the IC50 (CCRF-CEM) of the same compound?
Answer: 750 nM

Question: What about the IC50 [2] of the same compound?
Answer: 1600 nM

Question: With `CC[C@]1(O)C[C@@H]2CN(CCc3c([nH]c4ccccc34)[C@@](C(=O)OC)(c3cc4c(cc3OC)N(C)[C@H]3[C@@](O)(C(=O)OC)[C@H](OC(C)=O)[C@]5(CC)C=CCN6CC[C@]43[C@@H]65)C2)C1` [VINBLASTINE] as the compound, how does the IC50 [1] read?
Answer: 29 nM

Question: And the IC50 (HCT-116)?
Answer: 8.7 nM

Question: What about the IC50 (A549) of the same compound?
Answer: 9.9 nM

Question: And the IC50 (CCRF-CEM)?
Answer: 1.2 nM

Question: What about the IC50 [2] of the same compound?
Answer: 540 nM

Question: Which IC50 (CCRF-CEM) does the source give for `Cc1cccc2c(Nc3ccc(OCCN(CCCl)CCCl)cc3)c3cccc(C(=O)NCCN(C)C)c3nc12` here?
Answer: 770 nM

Question: Which IC50 [1] does the source give for `OCc1cc(Nc2c3ccccc3nc3ccccc23)cc(OCCN(CCCl)CCCl)c1` here?
Answer: 30 nM

Question: What about the IC50 (HCT-116) of the same compound?
Answer: 5.5 nM

Question: And the IC50 (A549)?
Answer: 5.6 nM

Question: What about the IC50 (CCRF-CEM) of the same compound?
Answer: 7 nM

Question: And the Weight (Mus musculus [3])?
Answer: 1.2 g

Question: And the Weight (Mus musculus [4])?
Answer: -1.4 g

Question: What about the Weight (Mus musculus [5]) of the same compound?
Answer: -3 g

Question: And the Weight (Mus musculus [6])?
Answer: -3 g

Question: And the Weight (Mus musculus [7])?
Answer: -3.9 g

Question: And the T/C [8]?
Answer: 0.37

Question: And the T/C [9]?
Answer: 0.17

Question: And the T/C [10]?
Answer: 0.14

Question: What about the IC50 [2] of the same compound?
Answer: 7.5 nM

Question: For `CC(=O)O[C@H]1C(=O)[C@@]2(C)[C@H]([C@H](OC(=O)c3ccccc3)[C@]3(O)C[C@H](OC(=O)[C@H](O)[C@@H](NC(=O)c4ccccc4)c4ccccc4)C(C)=C1C3(C)C)[C@]1(OC(C)=O)CO[C@@H]1C[C@@H]2O` [PACLITAXEL], which IC50 [1] is on record?
Answer: 140 nM

Question: And the IC50 (HCT-116)?
Answer: 2.6 nM

Question: What about the IC50 (A549) of the same compound?
Answer: 2.9 nM

Question: And the IC50 (CCRF-CEM)?
Answer: 1.5 nM

Question: What about the IC50 [2] of the same compound?
Answer: 1620 nM

Question: Which IC50 [1] does the source give for `ClCCN(CCCl)CCOc1ccc(Nc2c3ccccc3nc3ccccc23)cc1` here?
Answer: 60 nM

Question: And the IC50 (CCRF-CEM)?
Answer: 20 nM

Question: What about the IC50 [2] of the same compound?
Answer: 60 nM

Question: For `Cc1cccc2c(Nc3cccc(OCCN(CCCl)CCCl)c3)c3cccc(C(=O)NCCN(C)C)c3nc12`, which IC50 (CCRF-CEM) is on record?
Answer: 3 nM

Source: ChEMBL document CHEMBL1137839, “Potent antitumor N-mustard derivatives of 9-anilinoacridine, synthesis and antitumor evaluation” (Bioorg Med Chem Lett, 2004)
